From ChEMBL document CHEMBL1145477, “Activity of T-1106 in a hamster model of yellow Fever virus infection” (Antimicrob Agents Chemother, 2007)

What was measured:
Assay type in all cases: functional
Yellow fever virus [1] = test: Antiviral activity against YFV Jimenez infected in Syrian golden hamster assessed as mean day to death after 21 days post-infection at 50 mg/kg, ip bid for 7 days; settings: route intraperitoneal
Yellow fever virus [2] = test: Antiviral activity against YFV Jimenez infected in Syrian golden hamster assessed as weight change at 50 mg/kg, po bid for 7 days
Yellow fever virus [3] = test: Antiviral activity against YFV Jimenez infected in Syrian golden hamster liver treated 4 hrs before viral challenge assessed as alanine aminotransferase at 50 mg/kg/day, ip bid for 8 days; settings: route intraperitoneal
Method in brief: (§1)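 YFV (Jimenez)-infected female hamsters were treated b.i.d. i.p. or p.o. Serum was drawn by ocular sinus at 6 dpi. ALT was read with a colorimetric kit adapted to microplates: substrate plus serum for 30 min at 37°C, then colour reagent and developer, absorbance at 505 nm. Values are IU/liter against saline controls.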

Yellow fever virus [4] = test: Antiviral activity against YFV Jimenez infected in Syrian golden hamster liver treated 4 hrs before viral challenge assessed as mean day to death at 50 mg/kg/day, ip bid for 8 days; settings: route intraperitoneal
Yellow fever virus [5] = test: Antiviral activity against YFV Jimenez infected in Syrian golden hamster assessed as serum alanine aminotransferase at 50 mg/kg, ip bid for 7 days; settings: route intraperitoneal; method in brief: as §1

## NC(=O)c1ncn([C@@H]2O[C@H](CO)[C@@H](O)[C@H]2O)n1 [RIBAVIRIN]
Yellow fever virus [1]
  Activity: 6 days
Yellow fever virus [2]
  Activity: 1.3 g
Yellow fever virus [3]
  Activity: 120 IU/L
Yellow fever virus [4]
  Activity: 6 days
Yellow fever virus [5]
  Activity: 120 IU/L
